In ChEMBL document CHEMBL1926642, “Relevance of the C-5 position to schweinfurthin induced cytotoxicity” (2011):

What was measured:
Type in all cases: functional
UACC-257 = assay: Cytotoxicity against human UACC257 cells assessed as cell growth at 10 uM after 48 hrs by sulforhodamine B assay relative to control; details: UACC-257, 48 h, read-out: Activity
HCC 2998 = assay: Cytotoxicity against human HCC2998 cells assessed as cell growth at 10 uM after 48 hrs by sulforhodamine B assay relative to control; details: HCC 2998, 48 h, read-out: Activity
Procedure, shortened: (§1)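 Compounds went through the NCI 60 cell-line screen, whose current protocol tests first at a single dose.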

OVCAR-5 = assay: Cytotoxicity against human OVCAR5 cells assessed as cell growth at 10 uM after 48 hrs by sulforhodamine B assay relative to control; details: OVCAR-5, 48 h, read-out: Activity; procedure, shortened: as §1
HL-60(TB) = assay: Cytotoxicity against human HL-60(TB) cells assessed as cell growth at 10 uM after 48 hrs by sulforhodamine B assay relative to control; details: HL-60, 48 h, read-out: Activity
Procedure, shortened: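 Tested in the NCI 60 cell-line screen, where the current protocol starts with testing at a single dose.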

SN12C = assay: Cytotoxicity against human SN12C cells assessed as cell growth at 10 uM after 48 hrs by sulforhodamine B assay relative to control; details: read-out: Activity; procedure, shortened: as §1
OVCAR-8 = assay: Cytotoxicity against human OVCAR8 cells assessed as cell growth at 10 uM after 48 hrs by sulforhodamine B assay relative to control; details: OVCAR-8, 48 h, read-out: Activity; procedure, shortened: as §1
ACHN = assay: Cytotoxicity against human ACHN cells assessed as cell growth at 10 uM after 48 hrs by sulforhodamine B assay relative to control; details: read-out: Activity; procedure, shortened: as §1
KM12 = assay: Cytotoxicity against human KM12 cells assessed as cell growth at 10 uM after 48 hrs by sulforhodamine B assay relative to control; details: KM12, 48 h, read-out: Activity; procedure, shortened: as §1
SK-MEL-2 = assay: Cytotoxicity against human SK-MEL-2 cells assessed as cell growth at 10 uM after 48 hrs by sulforhodamine B assay relative to control; details: SK-MEL-2, 48 h, read-out: Activity; procedure, shortened: as §1
HCT-15 = assay: Cytotoxicity against human HCT15 cells assessed as cell growth at 10 uM after 48 hrs by sulforhodamine B assay relative to control; details: HCT-15, 48 h, read-out: Activity; procedure, shortened: as §1
SK-MEL-5 = assay: Cytotoxicity against human SK-MEL-5 cells assessed as cell growth at 10 uM after 48 hrs by sulforhodamine B assay relative to control; details: SK-MEL-5, 48 h, read-out: Activity; procedure, shortened: as §1
IGROV-1 = assay: Cytotoxicity against human IGROV1 cells assessed as cell growth at 10 uM after 48 hrs by sulforhodamine B assay relative to control; details: IGROV-1, 48 h, read-out: Activity; procedure, shortened: as §1
HOP-92 = assay: Cytotoxicity against human HOP92 cells assessed as cell growth at 10 uM after 48 hrs by sulforhodamine B assay relative to control; details: HOP-92, 48 h, read-out: Activity; procedure, shortened: as §1
NCI-H522 = assay: Cytotoxicity against human NCI-H522 cells assessed as cell growth at 10 uM after 48 hrs by sulforhodamine B assay relative to control; details: NCI-H522, 48 h, read-out: Activity; procedure, shortened: as §1
COLO 205 = assay: Cytotoxicity against human COLO205 cells assessed as cell growth at 10 uM after 48 hrs by sulforhodamine B assay relative to control; details: COLO 205, 48 h, read-out: Activity; procedure, shortened: as §1
SW-620 = assay: Cytotoxicity against human SW620 cells assessed as cell growth at 10 uM after 48 hrs by sulforhodamine B assay relative to control; details: SW-620, 48 h, read-out: Activity
CAKI-1 = assay: Cytotoxicity against human Caki1 cells assessed as cell growth at 10 uM after 48 hrs by sulforhodamine B assay relative to control; details: CAKI-1, 48 h, read-out: Activity; procedure, shortened: as §1
UACC-62 = assay: Cytotoxicity against human UACC62 cells assessed as cell growth at 10 uM after 48 hrs by sulforhodamine B assay relative to control; details: UACC-62, 48 h, read-out: Activity
SF-539 = assay: Cytotoxicity against human SF539 cells assessed as cell growth at 10 uM after 48 hrs by sulforhodamine B assay relative to control; details: SF-539, 48 h, read-out: Activity; procedure, shortened: as §1
SNB-75 = assay: Cytotoxicity against human SNB75 cells assessed as cell growth at 10 uM after 48 hrs by sulforhodamine B assay relative to control; details: SNB-75, 48 h, read-out: Activity
OVCAR-4 = assay: Cytotoxicity against human OVCAR4 cells assessed as cell growth at 10 uM after 48 hrs by sulforhodamine B assay relative to control; details: OVCAR-4, 48 h, read-out: Activity; procedure, shortened: as §1
MCF7 = assay: Cytotoxicity against human MCF7 cells assessed as cell growth at 10 uM after 48 hrs by sulforhodamine B assay relative to control; details: MCF7, 48 h, read-out: Activity; procedure, shortened: as §1
MDA-MB-435 = assay: Cytotoxicity against human MDA-MB-435 cells assessed as cell growth at 10 uM after 48 hrs by sulforhodamine B assay relative to control; details: MDA-MB-435, 48 h, read-out: Activity; procedure, shortened: as §1
RPMI-8226 = assay: Cytotoxicity against human RPMI8226 cells assessed as cell growth at 10 uM after 48 hrs by sulforhodamine B assay relative to control; details: RPMI-8226, 48 h, read-out: Activity; procedure, shortened: as §1
SNB-19 = assay: Cytotoxicity against human SNB19 cells assessed as cell growth at 10 uM after 48 hrs by sulforhodamine B assay relative to control; details: SNB-19, 48 h, read-out: Activity; procedure, shortened: as §1
MOLT-4 = assay: Cytotoxicity against human MOLT4 cells assessed as cell growth at 10 uM after 48 hrs by sulforhodamine B assay relative to control; details: MOLT-4, 48 h, read-out: Activity; procedure, shortened: as §1
SK-MEL-28 = assay: Cytotoxicity against human SK-MEL-28 cells assessed as cell growth at 10 uM after 48 hrs by sulforhodamine B assay relative to control; details: SK-MEL-28, 48 h, read-out: Activity; procedure, shortened: as §1
DU-145 = assay: Cytotoxicity against human DU145 cells assessed as cell growth at 10 uM after 48 hrs by sulforhodamine B assay relative to control; details: DU-145, 48 h, read-out: Activity; procedure, shortened: as §1
K562 = assay: Cytotoxicity against human K562 cells assessed as cell growth at 10 uM after 48 hrs by sulforhodamine B assay relative to control; details: K562, 48 h, read-out: Activity; procedure, shortened: as §1
HOP-62 = assay: Cytotoxicity against human HOP62 cells assessed as cell growth at 10 uM after 48 hrs by sulforhodamine B assay relative to control; details: HOP-62, 48 h, read-out: Activity; procedure, shortened: as §1
NCI-H226 = assay: Cytotoxicity against human NCI-H226 cells assessed as cell growth at 10 uM after 48 hrs by sulforhodamine B assay relative to control; details: NCI-H226, 48 h, read-out: Activity; procedure, shortened: as §1
HCT-116 = assay: Cytotoxicity against human HCT116 cells assessed as cell growth at 10 uM after 48 hrs by sulforhodamine B assay relative to control; details: HCT-116, 48 h, read-out: Activity; procedure, shortened: as §1
LOX IMVI = assay: Cytotoxicity against human LOXIMVI cells assessed as cell growth at 10 uM after 48 hrs by sulforhodamine B assay relative to control; details: read-out: Activity; procedure, shortened: as §1

Row | Compound | growth at 10 µM (UACC-257) | growth at 10 µM (HCC 2998) | growth at 10 µM (OVCAR-5) | growth at 10 µM (HL-60(TB)) | growth at 10 µM (SN12C) | growth at 10 µM (OVCAR-8) | growth at 10 µM (ACHN) | growth at 10 µM (KM12) | growth at 10 µM (SK-MEL-2) | growth at 10 µM (HCT-15) | growth at 10 µM (SK-MEL-5) | growth at 10 µM (IGROV-1) | growth at 10 µM (HOP-92) | growth at 10 µM (NCI-H522) | growth at 10 µM (COLO 205) | growth at 10 µM (SW-620) | growth at 10 µM (CAKI-1) | growth at 10 µM (UACC-62) | growth at 10 µM (SF-539) | growth at 10 µM (SNB-75) | further results
1 | COc1cc(/C=C/c2cc(Br)c3c(c2)C[C@@H]2C(C)(C)[C@H](O)CC[C@@]2(C)O3)cc(O)c1C/C=C(\C)CCC=C(C)C | 100% | 103% | 105% | 69.7% | 101% | 108% | 104% | 97.3% | 112% | 96.1% | 99.3% | 63.1% | 127% | 81.5% | 126% | 119% | 107% | 104% | 91.2% | 91.2% | growth at 10 µM (OVCAR-4): 110%; growth at 10 µM (MCF7): 102%; growth at 10 µM (MDA-MB-435): 109%; growth at 10 µM (RPMI-8226): 75%; growth at 10 µM (SNB-19): 106%; growth at 10 µM (MOLT-4): 74.1%; growth at 10 µM (SK-MEL-28): 106%; growth at 10 µM (DU-145): 91.3%; growth at 10 µM (K562): 79.9%; growth at 10 µM (HOP-62): 113%; growth at 10 µM (NCI-H226): 117%; growth at 10 µM (HCT-116): 84.5%; growth at 10 µM (LOX IMVI): 105%
2 | COCc1cc(/C=C/c2cc(O)c(C/C=C(\C)CCC=C(C)C)c(OC)c2)cc2c1O[C@]1(C)CC[C@@H](O)C(C)(C)[C@H]1C2 | 116% | 99.3% | 114% | 78.2% | 96.2% | 103% | 103% | 123% | 109% | 84.2% | 108% | 65.3% | 108% | 72.2% | 130% | 129% | 118% | 90.7% | 89.9% | 84.2% | growth at 10 µM (OVCAR-4): 108%; growth at 10 µM (MCF7): 103%; growth at 10 µM (MDA-MB-435): 120%; growth at 10 µM (RPMI-8226): 65.9%; growth at 10 µM (SNB-19): 96.4%; growth at 10 µM (MOLT-4): 70.4%; growth at 10 µM (SK-MEL-28): 118%; growth at 10 µM (DU-145): 105%; growth at 10 µM (K562): 72%; growth at 10 µM (HOP-62): 127%; growth at 10 µM (NCI-H226): 120%; growth at 10 µM (HCT-116): 68.5%; growth at 10 µM (LOX IMVI): 92.7%
